From PubChem
PDI inh: PDI (human) enzyme inhibition; AID 588391; 350,000 tested, 0.052% active; PDI insulin aggregation turbidity, A650, 90 min; inhibition, % at 10 µM;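 active = mean inhibition across replicates of 30% or more, whatever share of single replicates reach that level; inconclusive = mean inhibition below 30% while every single replicate reaches 30%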
ERp5 inh: inhibitors of human ERp5; Q15084; ERp5 insulin aggregation, absorbance 650 nm, 90 min; inhibition, % at 9.99 µM; 350,000 tested, 0.05% active;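 active = mean replicate inhibition above about 25%, with every replicate also reaching it, limit read from the data, passing the limit was not always enough; inconclusive = only one of those two criteria met; inactive = neither criterion met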
Target sequence (Q15084 whole entry, looked up): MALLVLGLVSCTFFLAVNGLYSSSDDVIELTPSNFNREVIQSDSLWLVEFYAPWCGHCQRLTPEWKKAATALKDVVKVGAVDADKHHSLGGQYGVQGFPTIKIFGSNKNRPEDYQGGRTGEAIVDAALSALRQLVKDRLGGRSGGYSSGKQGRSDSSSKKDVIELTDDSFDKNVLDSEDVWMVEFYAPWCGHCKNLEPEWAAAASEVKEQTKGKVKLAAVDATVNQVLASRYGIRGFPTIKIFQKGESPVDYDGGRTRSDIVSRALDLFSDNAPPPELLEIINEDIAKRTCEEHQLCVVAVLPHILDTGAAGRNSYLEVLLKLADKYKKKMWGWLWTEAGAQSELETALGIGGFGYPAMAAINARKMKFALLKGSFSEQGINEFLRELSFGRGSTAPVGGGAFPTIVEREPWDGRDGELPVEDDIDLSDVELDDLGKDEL
FGF22 binding: shifts melting point of recombinant human FGF22. Q9HCT0. recombinant FGF22 thermal shift, SYPRO orange fluorescence; percent of sucrose octasulfate shift, DMSO zero. activity (Tm shift, normalised), % at 9.99 µM. 340,000 tested, 1.5% active. AID 651658;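 active = mean Tm shift, scaled 0 neutral to 100 positive control, at about 1.3% or above, every replicate too, limit read from the data; inconclusive = no clear call, values can overlap the other calls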
Target sequence (Q9HCT0 whole entry, looked up): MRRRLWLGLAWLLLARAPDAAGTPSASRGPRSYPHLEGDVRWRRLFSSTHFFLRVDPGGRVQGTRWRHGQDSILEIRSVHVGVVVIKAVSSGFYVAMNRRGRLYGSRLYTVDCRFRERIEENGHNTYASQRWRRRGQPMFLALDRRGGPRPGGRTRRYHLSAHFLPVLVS
ARNT TACC3 PPI: disruptors of human ARNT/TACC3 interaction; inhibition, % at 9.99 µM; 390,000 tested, 0.66% active; Q9Y6A5; AlphaScreen His-ARNT PAS-B/GST-TACC3 binding, luminescence; TACC3 fragment carries E629A point mutation;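 active = mean inhibition of replicates at least 50% and at least half of replicates each reaching 50%; inconclusive = half or more replicates reach 50% but mean below 50%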;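 note: 0% = complete ARNT plus TACC3 wells and 100% = ARNT alone without TACC3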
MLL AF4-AF9 inh: inhibitors of human MLL-AF4/AF9 interaction | AlphaScreen, biotin-AF4 peptide binding to FLAG-AF9 | AID 651704 | 350,000 tested, 0.47% active | inhibition, % at 10 µM | P42568;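 active = every replicate reaching a set inhibition limit, whatever the replicate mean, cut at about 25% in these data; inconclusive = mean inhibition reaches that limit but some replicates miss it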;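 note: 0% = plate neutral control median and 100% = total signal loss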
FN deposition inh: fibronectin deposition inhibition. AID 743247. inhibition, % at 12.6 µM. 350,000 tested, 0.086% active. AH1F fibroblasts, Alexa488-fibronectin deposition fluorescence, overnight;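 active = mean inhibition across replicates of 30% or more, regardless of how many single replicates reach that level; inconclusive = mean under 30% yet at least half of replicates reach 30%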;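 note: positive control wells lacked labelled fibronectin entirely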
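Assay system: AH1F fibroblast monolayer, labelled fibronectin deposition. Amount: 10000 cells per well. Also added: labelled fibronectin 24 nM. Compound: single-point pinned compound. Incubation: cell attachment 1 h, compound and FN exposure overnight. Detection: fluorescence after three HBSS washes, excitation 485 nm, emission 525 nm. Read-out: inhibition of fibronectin deposition signal.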
The depositor's hits bear a star; ? = inconclusive; nt = no result shown; ! = not active in a repeat. Sampled rows, rich in hits. Any-hit rate of the full collection: about 2.1%.

SMILES | PDI inh | ERp5 inh | FGF22 binding | ARNT TACC3 PPI | MLL AF4-AF9 inh | FN deposition inh
CC(C)CC(N)c1csc(Nc2cnccn2)n1 (centres undefined) | -20 | 0 | 44* | nt | -4 | 1
COc1ccc2cc(C(=O)N/N=C/c3sc4ccccc4c3O)ccc2c1 | 6 | -2 | 0 | 64* | 5 | -10
CCC(=O)/C=C1/Sc2ccc(OC)cc2N1CCO | -2 | -1 | 43* | nt | -6 | 5
O=C(Nc1ccccc1)N1CC(=O)N2[C@H](CO)[C@@H](c3ccc(C#Cc4cccnc4)cc3)[C@@H]2C1 | nt | 1 | nt | nt | -1 | nt
CCCC(=O)NC(c1ccccc1OC)c1ccc2cccnc2c1O (centres undefined) | 8 | nt | nt | -9 | nt | nt
O=C(NCC[C@@H]1CC[C@@H](NC(=O)C2CCOCC2)[C@@H](CO)O1)c1ccc(F)cc1 | nt | -2 | 0 | nt | -4 | -3
O=C(O)CCn1nnc2ccccc21 | -1 | 0 | 0 | -5 | -1 | -5
CCCNC(=O)C[C@@H]1C[C@@H]2c3cc(NC(=O)Cc4ccncc4)ccc3O[C@@H]2[C@@H](CO)O1 | nt | nt | 0 | -8 | nt | -4
CCOc1ccc(C2C([N+](=O)[O-])=C(C)N(C)C(=O)N2C)cc1OC (centres undefined) | 4 | -2 | 43* | 7 | 0 | nt
COc1ccc(Cn2nnnc2C(c2cc3cccc(C)c3[nH]c2=O)N2CCN(C)CC2)cc1 (centres undefined) | -7 | -3 | 0 | -3 | 1 | 1
O=C(Nc1ccc(F)c(Cl)c1)Nc1cnccn1 | -1 | -1 | 44* | -2 | -3 | 2
CCOc1ccc2c(c1)C(N(CCN1CCOCC1)C(=O)Nc1ccc(OC)cc1OC)CC(C)(C)O2 (centres undefined) | -5 | 3 | 0 | 21 | -4 | 7
CCNc1nc(NCC)nc(N(C#N)CCOc2ccccc2)n1 | -6 | 0 | 0 | nt | -10 | nt
CC(C)C(=O)NC(c1cccc([N+](=O)[O-])c1)c1c(O)ccc2ccccc12 (centres undefined) | -9 | 0 | 1 | -5 | 1 | -3
C=C(C)c1cccc(C(C)(C)NC(=O)Nc2ccc(OC)cc2)c1 | -2 | -13 | 43* | 1 | -3 | -3
COc1ccc2c3c([nH]c2c1)[C@@H](CO)N(C(=O)C1CCCC1)CC31CN(C(=O)NC(C)C)C1 | nt | -3 | 0 | nt | -1 | nt
Cc1ccc(NC(=O)CN2C(=O)NC3(CCCc4ccccc43)C2=O)cc1S(=O)(=O)N1CCOCC1 (centres undefined) | 0 | -6 | 44* | 0 | -11 | 3
C[C@H](CO)N1C[C@H](C)[C@@H](CN(C)Cc2ccccc2C(F)(F)F)OCc2cnnn2CCCC1=O | nt | nt | nt | nt | nt | -2
COc1cccc2c1C(=O)c1c(O)c3c(c(O)c1C2=O)C[C@@](O)(C(C)=O)C[C@@H]3O[C@H]1C[C@H](N)[C@H](O)[C@H](C)O1 | 10 | 5 | 0 | 17 | 31* | -7
CCS(=O)(=O)c1nc(S(=O)(=O)c2ccc(Cl)cc2)c(NCc2ccccn2)s1 | 15 | 2 | 44* | -3 | 3 | 8
COc1ccc(C(=O)N/N=C/c2c(C)[nH]c(=O)[nH]c2=O)cc1 | -2 | -1 | 0 | 38* | 2 | -4
Cc1ccc(C2=C(O)C(=O)C(c3ccc(C)cc3)=C(O)C2=O)cc1 | -9 | 3 | 0 | 5 | 0 | -5
O=C(N/N=C/c1ccccn1)c1cc(-c2ccncc2)nc2ccccc12 | 11 | nt | nt | 68* | nt | 16
COc1ccc(CN(C)C[C@H]2Oc3ccc(NC(=O)C4CCCCC4)cc3CC(=O)N([C@H](C)CO)C[C@@H]2C)cc1 | nt | 3 | 0 | -1 | 3 | nt
CCCNC(=O)C[C@@H]1C[C@@H]2c3cc(NC(=O)Nc4ccc(OC)cc4)ccc3O[C@@H]2[C@@H](CO)O1 | nt | -1 | 0 | -3 | 1 | -1
SMILES | PDI inh | ERp5 inh | FGF22 binding | ARNT TACC3 PPI | MLL AF4-AF9 inh | FN deposition inh
NC1(C(=O)O)CSSC1 | 7 | -6 | 0 | -3 | 48* | -5
CC(=O)C1C(c2ccccc2Cl)NC(=O)NC1(O)C(F)(F)F (centres undefined) | 5 | 2 | 0 | 6 | -2 | -4
CN(C)c1cc(N/N=C\c2ccccc2)nc(N(C)C)n1 | 0 | -1 | 43* | 30 | 26* | 8
CCOC(=O)c1c2c(n(C)c1C)C(=O)C(=O)c1ccc(Br)cc1-2 | 11 | nt | nt | 2 | nt | 8
O=C(CNS(=O)(=O)c1ccc([N+](=O)[O-])cc1)N/N=C\c1ccc(O)cc1 | -5 | 0 | 0 | 4 | 2 | 3
Cn1nnnc1Sc1ncnc2scc(-c3ccc4c(c3)OCO4)c12 | 0 | -1 | 0 | 47* | 5 | 26
CCNc1nc(NCC)nc(OCC(=O)O)n1 | 3 | 7 | 0 | -7 | -7 | 29
Cc1noc(C)c1NC(=O)Nc1ccc2c(c1)C(=O)N([C@H](C)CO)C[C@H](C)[C@H](CN(C)C(=O)Nc1cccc3ccccc13)OCCCC[C@H](C)O2 | nt | nt | 0 | -3 | nt | -4
Cc1cc(NC(=O)C2CC(=O)N(c3cccc(C)c3C)C2)no1 (centres undefined) | -12 | 1 | 0 | 2 | 44* | 5
CCOc1ccc(N2C(=O)/C(=C\c3ccc(O)c(OC)c3)S(=O)(=O)C2c2cccc([N+](=O)[O-])c2)cc1 (centres undefined) | -4 | -6 | 44* | 9 | 4 | 8
C[C@@H]1CN([C@@H](C)CO)C(=O)c2cc(NS(=O)(=O)c3ccc(Cl)cc3)ccc2O[C@@H]1CN(C)C(=O)Nc1cccc2ccccc12 | nt | 8 | 0 | 2 | 2 | 3
CC1(C)CN=C(c2ccccc2)NC1 | 3 | -1 | 43* | 0 | -5 | 2
CCOc1cccc(C(=O)Nc2cccc(C(C)=O)c2)c1 | -1 | nt | nt | nt | nt | -1
CCN1CCN(c2nc(-c3ccccn3)nc3ccccc23)CC1 | 7 | nt | nt | 46* | nt | -1
CCN(CC)c1nc(-c2ccccn2)nc(-c2ccccc2)c1C#N | -6 | -2 | 43* | 0 | -3 | nt
CC(=O)Nc1ccc(S(=O)(=O)N2CCN(c3cnn(C)c(=O)c3Cl)CC2)cc1 | -1 | 1 | 43* | nt | -2 | -30
C[C@@H]1CN([C@H](C)CO)C(=O)c2c(c3ccccc3n2C)-c2ccccc2CO[C@H]1CN(C)Cc1ccc2c(c1)OCCN2C | 10 | 0 | 0 | nt | 42*! | -3
Cc1cc(C)c(NS(=O)(=O)c2ccccc2)c(C)n1 | -4 | 10 | 43* | nt | 1 | 7
CCNC(=O)C[C@H]1CC[C@H]2[C@@H](COC[C@@H](O)CN2C(=O)Nc2c(C)noc2C)O1 | nt | 8 | 0 | -2 | -1 | 3
CCC(=O)N1C[C@@H](C)[C@@H](OC)CN(C)C(=O)c2ccc(NC(=O)c3ccc(F)cc3)cc2OC[C@H]1C | nt | -1 | 0 | -3 | -1 | 5
CCc1nc(SCC(=O)Nc2nnc(CC(C)C)s2)n[nH]1 | 2 | 1 | 0 | -7 | -3 | -6
C[C@@H]1CN([C@@H](C)CO)C(=O)Cc2cc(NS(=O)(=O)c3ccc(F)cc3)ccc2O[C@H]1CN(C)S(=O)(=O)c1ccccc1 | nt | 4 | 0 | -3 | -3 | nt
C[C@H]1CN(C)C(=O)c2ccccc2O[C@@H]1CN(C)S(C)(=O)=O | nt | nt | nt | nt | nt | -1
O=C(NCC[C@H]1CC[C@@H](NS(=O)(=O)c2ccc(F)cc2)[C@H](CO)O1)Nc1ccc(Cl)cc1 | nt | 3 | 0 | -1 | 6 | 4
CCN1CCN(C(=S)c2ccc(OC)cc2)CC1 | 1 | 2 | 43* | 11 | -11 | -1
